Screening data deposited in PubChem BioAssay by several laboratories.
Runt-CBFb FRET – inhibitors of human RUNX1 Runt domain binding to CBFb; Cerulean-Runt/Venus-CBFb FRET ratio 530/480, 1 h; inhibition, % at 20 µM; 0.46% of 220,000 active;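 active = inhibition over about 50% at 20 µM in the single-dose screen, limit read from the data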
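Measured by: fluorescence energy transfer, 422 nm excitation, 530/480 nm emission; test system: Cerulean-tagged RUNX1 Runt domain (FRET donor) fusion protein; buffer or medium: Tris pH 7.5 buffer with BSA; compound: one dose, 20 µM compound, 1% DMSO; times: two 1 h room-temperature incubations shielded from light; benchmarks: unlabeled CBFb 5 µM, positive control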
Calpain2 inh – inhibitors of pig calpain II | purified calpain II, fluorogenic peptide substrate, 30 min | inhibition, % at 16 µM | 0.37% of 220,000 active;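 active = inhibition above about 50%, limit read from the data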
Runt-SMMHC FRET – blocks binding of human RUNX1 Runt domain to CBFb-SMMHC; Q01196+Q13951; Cerulean-Runt/Venus-CBFb-SMMHC FRET ratio 530/480, 1 h; inhibition, % at 20 µM; 0.74% of 220,000 active; AID 1434;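 active = mean inhibition across duplicate retests at 20 µM reaching about 50%, limit read from the data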;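 also: inhibitors lower the FRET ratio by blocking Runt binding to CBFb-SMMHC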
FAS TE block – inhibitors of human fatty acid synthase thioesterase domain. P49327. recombinant FAS-TE, OMFH fluorogenic substrate, fluorescence endpoint. inhibition, % at 15 µM. 0.67% of 360,000 active. AID 602261;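 active = compounds whose normalised, plate-corrected inhibition of enzyme fluorescence in the single-dose primary screen is 50% or more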
RanGTP-Imp inh – disruptors of Ran-importin-beta complex formation – biochemical, FRET, CFP-Ran, YFP-importin-beta, homogeneous, primary screen; inhibition, % (test concentration not listed); 1.1% of 300,000 active; cell-free CFP-Ran/YFP-importin-beta FRET ratio;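 active = more than half of the replicate wells show a fall in the fluorescence ratio signal beyond about 16%, limit read from the data, passing the limit was not always enough; inconclusive = exactly half of the replicate wells pass the set limit; inactive = fewer than half of replicates pass the limit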
FAS-TE conf – confirmation of human fatty acid synthase thioesterase inhibitors | shares compounds with FAS TE block | recombinant FAS-TE, OMFH fluorogenic substrate, fluorescence | inhibition, % at 15 µM | 45% of 2,300 active | AID 624325;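 active = compounds inhibiting the enzyme by at least 50% at 15 µM in any one of the replicates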
Of the large screens only hits and unclear results are named; the others gave an inactive call (follow-up assays come after a bar, where shown). Rows were chosen to be rich in hits. Some 2.1% of all compounds tested hit in one or more screens of this group.

Cc1ccc(/C=N\NC(=O)C2CN(S(=O)(=O)c3ccccc3)CCN2S(=O)(=O)c2ccccc2)cc1 (stereo unspecified)	FAS TE block 80.6 | FAS-TE conf inactive
O=S(=O)(c1ccccc1)c1nc(-c2ccc(Cl)cc2)oc1NCCCN1CCOCC1	none (no result: Runt-CBFb FRET, Calpain2 inh, Runt-SMMHC FRET, RanGTP-Imp inh)
O=C(CSc1ncnc2ccccc12)N1CCCC1	none
CC(C)(C)c1cc(Br)c(O)c(N=Nc2ccc(S(=O)(=O)N3CCOCC3)cc2)c1	FAS TE block 83.6 | FAS-TE conf 49.1
CCCCn1c(=NC(=O)c2ccco2)c(C(=O)OCC)cc2c(=O)n3cccc(C)c3nc21	Runt-SMMHC FRET 81.7, FAS TE block 55.8, RanGTP-Imp inh 122.5 | FAS-TE conf inactive
O=c1c2ccccc2nc(-c2ccccc2)n1CCCN1CCOCC1	none
CCc1ccc(NC(=O)C(C)OC(=O)c2cccc(S(=O)(=O)N3CCc4ccccc4C3)c2)cc1 (stereo unspecified)	FAS TE block 52.5 | FAS-TE conf inactive
CSCCC(NC(=O)C1CCC(C)CC1)C(=O)Nc1ccc(NC(C)=O)cc1 (stereo unspecified)	none (no result: Runt-CBFb FRET, Calpain2 inh, Runt-SMMHC FRET)
O=C(N/N=C\c1ccc(Cl)cc1)C1=NOC2COC3(CCN(c4ccc([N+](=O)[O-])cc4)CC3)OCC12 (stereo unspecified)	FAS TE block 68.8 | FAS-TE conf inactive
CC(C)(C)OC(=O)N1CCC2(CC1)Oc1ccc(F)cc1C(=O)C21CC(c2ccccc2)=NO1 (stereo unspecified)	FAS TE block 59 (no result: Runt-CBFb FRET, Calpain2 inh, Runt-SMMHC FRET) | FAS-TE conf inactive
CC(=O)c1cccc(NC(=O)/C(=C\c2cccnc2)NC(=O)c2ccccc2)c1	none (no result: Runt-CBFb FRET, Calpain2 inh, Runt-SMMHC FRET)
O=[N+]([O-])c1cccc(-c2nc(-c3ccccn3)no2)c1	none
CN(C)S(=O)(=O)c1cccc(NC(=S)N/N=C/c2cccc(O)c2)c1	none
COc1ccccc1C(=O)Nc1ccc(S(=O)(=O)N2CCc3ccccc32)cc1	FAS TE block 51 | FAS-TE conf inactive
CCn1cc(C(=O)NCc2ccco2)c(=O)c2cc(S(=O)(=O)N3CC(C)CC(C)C3)ccc21 (stereo unspecified)	FAS TE block 78.1 | FAS-TE conf 87.3
Cc1cc(OC(C)C(=O)Nc2ccncc2)ccc1Cl (stereo unspecified)	none (no result: Runt-CBFb FRET, Calpain2 inh, Runt-SMMHC FRET)
COc1ccc(S(=O)(=O)N(C)CC(=O)NCCN2CCOCC2)cc1C	none (no result: Runt-CBFb FRET, Calpain2 inh, Runt-SMMHC FRET)
Cc1nc(S/C(=C/c2ccc(-c3cc(Cl)ccc3C)o2)C(=O)O)n[nH]1	none
COC(=O)c1ccc(CNC(=O)/C=C/c2cc([N+](=O)[O-])ccc2OC(F)F)cc1	FAS TE block 82.7 | FAS-TE conf 80.6
CC(NC(=O)C12CC3CC(CC(C3)C1)C2)C(=O)N/N=C/C1=C(N2CCOCC2)C(=C\c2cccc([N+](=O)[O-])c2)/CC1 (stereo unspecified)	FAS TE block 89.0 | FAS-TE conf inactive
COc1ccc(C(=O)N/C(=C/c2cccc3ccccc23)C(=O)NCCc2c[nH]c3ccccc23)cc1OC	FAS TE block 61 | FAS-TE conf inactive
O=C(/C=C/c1cc([N+](=O)[O-])ccc1OC(F)F)NCc1ccc(Cl)cc1	FAS TE block 79.7 | FAS-TE conf 88.2
N#CCSc1nc2ccccc2c2nc3ccccc3n12	none
CC(C)(C)c1ccc(C(=O)N/C(=C\c2cccc([N+](=O)[O-])c2)C(=O)Nc2cccc(C(=O)O)c2)cc1	FAS TE block 83.4 (no result: Runt-CBFb FRET, Calpain2 inh, Runt-SMMHC FRET) | FAS-TE conf 88.2
COCCCNC(=O)c1cc2c(=O)n3cccc(C)c3nc2s1	none (no result: Runt-CBFb FRET, Calpain2 inh, Runt-SMMHC FRET)
O=C(NCc1ccccn1)c1cccc(NS(=O)(=O)c2ccc(Br)cc2)c1	none (no result: Runt-CBFb FRET, Calpain2 inh, Runt-SMMHC FRET, RanGTP-Imp inh)
Cc1cccc2cc(C#N)c(N3CCOCC3)nc12	none (no result: Runt-CBFb FRET, Calpain2 inh, Runt-SMMHC FRET)
Cc1nc2c(C)cccn2c(=O)c1NC(=O)c1cccs1	none (no result: Runt-CBFb FRET, Calpain2 inh, Runt-SMMHC FRET)
Cc1ccc(C(=O)N2CCC3(CC2)Oc2ccc(F)cc2C(=O)C32CC(c3ccccc3)=NO2)s1 (stereo unspecified)	FAS TE block 72 | FAS-TE conf inactive
